From the array DNA melting data of Ke et al. (doi:10.1101/2024.01.08.574731)

Legend:
[1] = folding enthalpy; higher = less favourable; fluorescence melt of hairpins on a sequencing array, two-state fit; settings: sodium 0.088 M
Outline: (§1)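 With Cy3 and quencher oligos annealed, library hairpins on a sequenced MiSeq flow cell were imaged for Cy3 fluorescence in 50 mM Na-HEPES pH 8.0, 25 mM NaCl, in 2.5 °C steps up to 60 °C. Melting temperature and folding enthalpy were derived from bootstrapped two-state fits of signals normalised to pre-quench Cy3 and to control constructs. Four replicates were combined by inverse variance, with fitted temperatures raised by 9.35 °C to match UV melts.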

[2] = melting temperature; fluorescence melt of hairpins on a sequencing array, two-state fit, raised by 9.35 °C to match UV melts; settings: sodium 0.088 M
Outline: as §1

Row | Sequence | folding enthalpy [1] | Tm [2]
1 | GCCACGCGAAAGCCAGGC (((..((....))..))) | -22.7 kcal/mol | 50.2 °C
2 | GCGGGTGGAAACACCCAC (.(((((....))))).) | -11.5 kcal/mol | 48.7 °C
3 | GCACAGCGAAAGCCGCGC ((.(.((....)).).)) | -20.3 kcal/mol | 46.5 °C
4 | GCTTTGCGAAAGCATAGC (((.(((....))).))) | -47.2 kcal/mol | 53.2 °C
5 | GCGGACGAAAGTCTACGC ((((((....)))..))) | -28.8 kcal/mol | 52.2 °C
6 | CGTTGCCGGAAACGGACG (((..(((....)))))) | -13.3 kcal/mol | 44.3 °C
7 | GATCCCGATGGGGATC ((((((....)))))) | -34.8 kcal/mol | 63.3 °C
8 | GACCATGGAAACATAGTC (((.(((....))).))) | -19.8 kcal/mol | 30.8 °C
9 | GATCACGGATGTGATC ((((((....)))))) | -37.1 kcal/mol | 67.5 °C
10 | GGGGCTGGAAACGGCCTC (.(((.(....).))).) | -20.8 kcal/mol | 50.2 °C
11 | GCCGTTACGAAAGTAGGC (((..(((....)))))) | -33.1 kcal/mol | 54.8 °C
12 | GACCGGGGAAACCCAGTC (((.(((....))).))) | -23.6 kcal/mol | 42.8 °C
13 | GTTGAGCGAAAGCTTAAC (((.(((....))).))) | -26.4 kcal/mol | 52.4 °C
14 | GGCAACGAAAGTTCTGCC ((((((....)))..))) | -27.3 kcal/mol | 40.4 °C
15 | GCGGTGGACCGC ((((....)))) | -26.6 kcal/mol | 59.6 °C
16 | GATCATGTCCATGATC ((((((....)))))) | -42.5 kcal/mol | 54.8 °C
17 | GTTACTGGAAACAGCAAC (((.(((....))).))) | -28 kcal/mol | 36 °C
18 | GATCAAAGATTGATC ((((((...)))))) | -27.5 kcal/mol | 36.1 °C
19 | GATCAGGTTGCTGATC ((((((....)))))) | -46.3 kcal/mol | 51.2 °C
20 | GCTCGCGAAAGCGGCAGC ((((((....)))..))) | -12.2 kcal/mol | 48.9 °C
21 | GATCCAGTATTGGATC ((((((....)))))) | -41.8 kcal/mol | 57.4 °C
22 | GATCGCGGAAACGCAATC (((.(((....))).))) | -22.6 kcal/mol | 41.3 °C
23 | GTGACACCGAAAGGTCAC (((..(((....)))))) | -25 kcal/mol | 47.8 °C
24 | GACTCGGGAAACCGAACC (..((((....))))..) | -9.35 kcal/mol | 22.6 °C

Row | Sequence | folding enthalpy [1] | Tm [2]
25 | AGTTCGAAAGAACT (((((....))))) | -20.8 kcal/mol | 55.4 °C
26 | GCGCACCCGAAAGGGCGC (((..(((....)))))) | -20.5 kcal/mol | 67 °C
27 | GCGACCGTTCGC ((((....)))) | -22.8 kcal/mol | 49.1 °C
28 | TAAACGAAAGTTTA (((((....))))) | -15.4 kcal/mol | 41.5 °C
29 | GTGGAAGGAAACCTCCAC (((((.(....).))))) | -34 kcal/mol | 44.1 °C
30 | GACAGCCGAAAGGCGGTC (((.(((....))).))) | -20.1 kcal/mol | 67 °C
31 | GCCAGTGGAAACATTGGC ((((.((....)).)))) | -37 kcal/mol | 50.8 °C
32 | GCGCCCGTGCGC ((((....)))) | -10.3 kcal/mol | 66.5 °C
33 | GATCTTAAGAAAGATC ((((((....)))))) | -22.1 kcal/mol | 36 °C
34 | CGCTACCGGAAACGGGCG (((..(((....)))))) | -22.5 kcal/mol | 49.4 °C
35 | GACCACGAAAGTGAGGTC ((((((....)))..))) | -22.8 kcal/mol | 48.3 °C
36 | GGGACAGGAAACTGTTCC ((.((((....)))).)) | -36.8 kcal/mol | 51.4 °C
37 | GAAGTGGGAAACCATTTC (((.(((....))).))) | -30.7 kcal/mol | 36.6 °C
38 | GATCCGCGTCGGATC ((((((...)))))) | -35.6 kcal/mol | 57.3 °C
39 | GGAGAATCGAAAGATTCC (((..(((....)))))) | -15.8 kcal/mol | 38.1 °C
40 | GCTGAAGGAAACTCCAGC ((((.((....)).)))) | -27.8 kcal/mol | 40.7 °C
41 | GATCGATTGCTCGATC ((((((....)))))) | -31.9 kcal/mol | 51.2 °C
42 | GATAGAGGAAACTCTATC (((((((....))))))) | -42 kcal/mol | 50.2 °C
43 | GGATGAGGAAACTCGTTC (.(.(((....))).).) | -15.8 kcal/mol | 28.3 °C
44 | GGTCTCGAAAGAGTGACC ((((((....)))..))) | -24.5 kcal/mol | 39.8 °C
45 | GGAGTTGGAAACAGTTCC (((..((....))..))) | -13.4 kcal/mol | 35 °C
46 | GTATAAGGAAACTTATAC (((((((....))))))) | -30.9 kcal/mol | 46 °C
47 | GATCTGCTTACAGATC ((((((....)))))) | -42.8 kcal/mol | 51.8 °C
48 | GATCAGTCGCCTGATC ((((((....)))))) | -57.2 kcal/mol | 51.5 °C

Row | Sequence | folding enthalpy [1] | Tm [2]
49 | GAAGTACGAAAGTAATTC (((.(((....))).))) | -25.9 kcal/mol | 42.9 °C
50 | GGTTTCCGAAAGGACACC (((.(((....))).))) | -39 kcal/mol | 49 °C
51 | GAGTCCGAAAGGAGCTC ((((((....))).))) | -22 kcal/mol | 47.2 °C
52 | GATCGTAGTAACGATC ((((((....)))))) | -41.5 kcal/mol | 55.7 °C
53 | GATCGCCCATGCGATC ((((((....)))))) | -36.2 kcal/mol | 67.6 °C
54 | GCCTGTCGAAAGACCGGC (((.(((....))).))) | -39.5 kcal/mol | 55.8 °C
55 | GTGTAGACGAAAGTCCAC (((..(((....)))))) | -20.6 kcal/mol | 42.8 °C
56 | GCGGGCCGCCGC ((((....)))) | -15.5 kcal/mol | 61.5 °C
57 | GTCCCGCGAAAGCGTGAC (((.(((....))).))) | -23.9 kcal/mol | 52.9 °C
58 | GGAAGTGGAAACGCTTCC (((((.(....).))))) | -41.7 kcal/mol | 50.8 °C
59 | GTAGGTCGAAAGACTAC (((.(((....)))))) | -17.6 kcal/mol | 43.3 °C
60 | GACACCGGAAACGGCGTC (((.(((....))).))) | -43 kcal/mol | 52.6 °C
61 | GAAGCCGAAAGGCGTTTC ((((((....)))..))) | -8.82 kcal/mol | 44.7 °C
62 | GGTTCTGGAAACAGAACC (((((((....))))))) | -46.5 kcal/mol | 60.8 °C
63 | GTACTCGAAAGAGTTAC ((((((....))).))) | -14.8 kcal/mol | 38.9 °C
64 | GTTGTGGGAAACCGTAAC (((..((....))..))) | -13 kcal/mol | 29.2 °C
65 | GCGCACGAAAGTGCACGC ((((((....)))..))) | -14.6 kcal/mol | 61.1 °C
66 | GACGTCGGAAACGGTGTC (((..((....))..))) | -25.7 kcal/mol | 43 °C
67 | GATCCCAAAGGGGATC ((((((....)))))) | -31.7 kcal/mol | 57.3 °C
68 | GGACAGGGAAACCTGCCC ((.((((....)))).)) | -22.3 kcal/mol | 48.2 °C
69 | GGTACGGGAAACCGTACC (((((((....))))))) | -33.4 kcal/mol | 67.8 °C
70 | GGGCCCGAAAGGGAACCC ((((((....)))..))) | -15.6 kcal/mol | 57.5 °C
71 | GGATAACGAAAGTTCTCC (((.(((....))).))) | -32.7 kcal/mol | 41.3 °C
72 | GCTGTGAAAACAGC (((((....))))) | -30.2 kcal/mol | 63.3 °C

Row | Sequence | folding enthalpy [1] | Tm [2]
73 | GACAGCGAAAGCTGTGTC ((((((....)))..))) | -10.8 kcal/mol | 56.9 °C
74 | GACCGGGGAAACCTGGTC ((((.((....)).)))) | -39.3 kcal/mol | 55.4 °C
75 | GATCGGCACGCCGATC ((((((....)))))) | -31.6 kcal/mol | 67.8 °C
76 | GCGGTTGGAAACGATCGC (((.(.(....).).))) | -28.5 kcal/mol | 45.3 °C
77 | CGTCGCGGAAACGCCACG (((.(((....))).))) | -33.1 kcal/mol | 45.1 °C
78 | GTCCGCGGAAACGCAGAC (((.(((....))).))) | -21.5 kcal/mol | 49.9 °C
79 | GACCTGGAAACAGGTC ((((((....)))))) | -40.6 kcal/mol | 61.4 °C
80 | GCCTCGCGAAAGCTTGGC (((..((....))..))) | -25.5 kcal/mol | 51.4 °C
81 | GGGAAGAAATTCCC (((((....))))) | -19.9 kcal/mol | 44.6 °C
82 | GATCATTTTATGATC ((((((...)))))) | -30.4 kcal/mol | 51.4 °C
83 | GATCTTATTGAAGATC ((((((....)))))) | -31.5 kcal/mol | 41.8 °C
84 | GGTGAGGGAAACCTCGTC (..((((....))))..) | -13.3 kcal/mol | 33.2 °C
85 | GATCCTCACTAGGATC ((((((....)))))) | -35.1 kcal/mol | 51.7 °C
86 | GCGTCCGAACGC ((((....)))) | -21.8 kcal/mol | 53.2 °C
87 | GCACTGCGAAAGCTTTGC (((..((....))..))) | -24.5 kcal/mol | 42.9 °C
88 | GATCGGACAGCCGATC ((((((....)))))) | -36.9 kcal/mol | 52.4 °C
89 | GCAGAGCGAAAGCGGTGC (((..((....))..))) | -23.7 kcal/mol | 63.5 °C
90 | GCCTCGCGAAAGCGATGC ((.((((....)))).)) | -16.7 kcal/mol | 58.2 °C
91 | GACCATACGAAAGTAGTC (((..(((....)))))) | -9.93 kcal/mol | 25.7 °C
92 | GCCTCCGAAAGGAATGGC ((((((....)))..))) | -23 kcal/mol | 49.9 °C
93 | GATCTCGCCTGAGATC ((((((....)))))) | -36.8 kcal/mol | 54 °C
